From ChEMBL document CHEMBL1151898 (J Nat Prod, 2009)

Tests used:
[1] = target: T1, Xanthine dehydrogenase/oxidase (Bos taurus, UniProt P80457); test: Ratio of kcat to km for bovine xanthine oxidase at 50 uM; settings: cattle
[2] = target: T1, Xanthine dehydrogenase/oxidase; test: Inhibition of bovine xanthine oxidase assessed as reduction of cytochrome c; set-up: concentration or dose not given beside the values; settings: cattle
[3] = target: T1, Xanthine dehydrogenase/oxidase; test: Activity at bovine xanthine oxidase at 25 uM; settings: cattle
[4] = target: T1, Xanthine dehydrogenase/oxidase; test: Inhibition of bovine xanthine oxidase assessed as reduction of cytochrome c at 10 uM; settings: cattle
[5] = target: T1, Xanthine dehydrogenase/oxidase; test: Ratio of kcat to km for bovine xanthine oxidase at 25 uM preincubated for 10 mins; settings: cattle
[6] = target: T1, Xanthine dehydrogenase/oxidase; test: Activity at bovine xanthine oxidase at 50 uM; settings: cattle
[7] = target: T1, Xanthine dehydrogenase/oxidase; test: Ratio of kcat to km for bovine xanthine oxidase at 10 uM; settings: cattle
[8] = target: T1, Xanthine dehydrogenase/oxidase; test: Ratio of kcat to km for bovine xanthine oxidase at 25 uM; settings: cattle
[9] = target: T1, Xanthine dehydrogenase/oxidase; test: Activity at bovine xanthine oxidase at 10 uM; settings: cattle
[10] = target: T1, Xanthine dehydrogenase/oxidase; test: Activity at bovine xanthine oxidase at 25 uM preincubated for 10 mins; settings: cattle
[11] = target: T1, Xanthine dehydrogenase/oxidase; test: Inhibition of bovine xanthine oxidase assessed as reduction of cytochrome c at 50 uM; settings: cattle
[12] = target: T1, Xanthine dehydrogenase/oxidase; test: Inhibition of bovine xanthine oxidase assessed as reduction of cytochrome c at 25 uM preincubated for 10 mins; settings: cattle
[13] = target: T1, Xanthine dehydrogenase/oxidase; test: Inhibition of bovine xanthine oxidase assessed as reduction in xanthine turnover at 10 uM; settings: cattle
[14] = target: T1, Xanthine dehydrogenase/oxidase; test: Inhibition of bovine xanthine oxidase assessed as reduction in xanthine turnover at 50 uM; settings: cattle
[15] = target: T1, Xanthine dehydrogenase/oxidase; test: Inhibition of bovine xanthine oxidase
[16] = target: T1, Xanthine dehydrogenase/oxidase; test: Inhibition of bovine xanthine oxidase assessed as reduction in free enzyme turnover at 50 uM relative to control; settings: cattle
[17] = target: T1, Xanthine dehydrogenase/oxidase; test: Inhibition of bovine xanthine oxidase assessed as reduction in free enzyme turnover at 50 uM relative to control; settings: cattle
[18] = target: T1, Xanthine dehydrogenase/oxidase; test: Inhibition of bovine xanthine oxidase assessed as reduction in free enzyme turnover at 10 uM relative to control; settings: cattle
[19] = target: T1, Xanthine dehydrogenase/oxidase; test: Ratio of kcat to km for bovine xanthine oxidase at 25 uM preincubated for 10 mins relative to control; settings: cattle
[20] = target: T1, Xanthine dehydrogenase/oxidase; test: Inhibition of bovine xanthine oxidase assessed as decrease in production of superoxide at 50 uM relative to control; settings: cattle
Summary of the method: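 Superoxide followed indirectly by cytochrome c reduction. A550 monitored (Δε550 = 19.6 mM−1cm−1), initial rates vs no-inhibitor control. 25°C, 0.1 M MOPS, 0.2 mM EDTA, 0.1 M KCl, pH 7.4.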

[21] = target: T1, Xanthine dehydrogenase/oxidase; test: Inhibition of bovine xanthine oxidase assessed as reduction in xanthine turnover at 25 uM; settings: cattle

T1 sequence (P80457 whole entry): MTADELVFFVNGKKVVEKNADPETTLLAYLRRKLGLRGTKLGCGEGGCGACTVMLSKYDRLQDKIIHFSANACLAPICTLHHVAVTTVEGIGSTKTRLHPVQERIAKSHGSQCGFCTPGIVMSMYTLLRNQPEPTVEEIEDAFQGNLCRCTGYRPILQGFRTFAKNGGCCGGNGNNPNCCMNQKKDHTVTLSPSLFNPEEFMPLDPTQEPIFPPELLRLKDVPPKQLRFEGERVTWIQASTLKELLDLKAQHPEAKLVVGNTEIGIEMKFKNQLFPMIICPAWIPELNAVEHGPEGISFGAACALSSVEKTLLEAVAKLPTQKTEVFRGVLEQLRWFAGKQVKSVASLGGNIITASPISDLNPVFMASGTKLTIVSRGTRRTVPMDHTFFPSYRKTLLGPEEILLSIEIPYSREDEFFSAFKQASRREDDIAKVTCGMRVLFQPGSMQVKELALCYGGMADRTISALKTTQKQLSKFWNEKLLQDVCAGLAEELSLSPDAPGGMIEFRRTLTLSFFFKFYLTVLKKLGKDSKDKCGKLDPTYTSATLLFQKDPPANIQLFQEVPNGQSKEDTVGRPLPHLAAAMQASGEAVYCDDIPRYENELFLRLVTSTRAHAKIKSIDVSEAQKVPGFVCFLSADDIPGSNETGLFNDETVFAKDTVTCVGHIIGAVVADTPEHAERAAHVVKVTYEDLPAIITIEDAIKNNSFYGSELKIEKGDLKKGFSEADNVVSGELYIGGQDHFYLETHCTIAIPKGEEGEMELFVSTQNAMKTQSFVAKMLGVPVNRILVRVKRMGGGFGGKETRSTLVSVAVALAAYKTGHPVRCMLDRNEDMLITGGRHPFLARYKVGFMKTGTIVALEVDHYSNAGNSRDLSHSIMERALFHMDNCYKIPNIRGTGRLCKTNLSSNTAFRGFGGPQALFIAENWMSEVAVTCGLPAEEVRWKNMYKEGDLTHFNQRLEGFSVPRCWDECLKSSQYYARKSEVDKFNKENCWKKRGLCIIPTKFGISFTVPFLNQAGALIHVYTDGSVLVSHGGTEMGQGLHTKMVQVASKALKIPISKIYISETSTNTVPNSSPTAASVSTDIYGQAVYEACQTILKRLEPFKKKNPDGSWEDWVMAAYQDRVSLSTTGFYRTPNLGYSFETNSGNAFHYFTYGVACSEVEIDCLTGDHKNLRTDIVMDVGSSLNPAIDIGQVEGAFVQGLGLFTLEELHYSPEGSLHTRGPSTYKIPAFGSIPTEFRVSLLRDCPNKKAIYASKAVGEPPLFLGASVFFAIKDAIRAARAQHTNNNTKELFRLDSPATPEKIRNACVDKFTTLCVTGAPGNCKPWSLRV

Row | inhibition at 10 µM [13] [%] | inhibition at 50 µM [14] [%] | Structure (SMILES) | Kcat/Km [1] [M⁻¹ s⁻¹] | Activity [2] [nM/s] | Kcat [3] [s⁻¹] | Activity [4] [nM/s] | Kcat/Km [5] [M⁻¹ s⁻¹] | Kcat [6] [s⁻¹] | Kcat/Km [7] [M⁻¹ s⁻¹] | Kcat/Km [8] [M⁻¹ s⁻¹] | Kcat [9] [s⁻¹] | Kcat [10] [s⁻¹] | Activity [11] [nM/s] | Activity [12] [nM/s] | further results
1 |  |  | Oc1ncnc2[nH]ncc12 [ALLOPURINOL] | 110000 | 140 | 11.8 | 140 | 7000 | 4.3 | 320000 | 150000 | 5.9 | 1.3 | 120 | 28 | 
2 | 60 | > 80 | COc1cc(/C=C/C(=O)CC(=O)/C=C/c2ccc(O)c(OC)c2)ccc1O [CURCUMIN] | 5.1e+06 | 150 | 4.3 | 160 | 3.9e+06 | 5 | 4.8e+06 | 6.5e+06 | 2.6 | 6.5 | 150 | 150 | 
3 |  |  | O=c1cc(-c2ccc(O)c(O)c2)oc2cc(O)cc(O)c12 [LUTEOLIN] | 20000 | 82 | 4.5 | 100 | 50000 | 12.2 | 200000 | 30000 | 6.2 | 3.8 | 71 | 110 | Ki [15]: 1900 nM
4 |  |  | O=c1c(O)c(-c2ccc(O)c(O)c2)oc2cc(O)cc(O)c12 [QUERCETIN] | 20000 | 100 | 1.9 | 140 | 50000 | 12.4 | 1.6e+06 | 10000 | 3.8 | 8.1 | 80 | 110 | fold change (FC) [16]: 170; fold change (FC) [17]: 170; fold change (FC) [18]: 20
5 | 50 | 50 | COc1cc(C2Oc3cc([C@H]4Oc5cc(O)cc(O)c5C(=O)[C@@H]4O)ccc3OC2CO)ccc1O (stereo partly specified) [SILIBININ] | 110000 | 150 | 13.3 | 160 | 70000 | 4 | 140000 | 130000 | 5.8 | 6.9 | 140 | 120 | fold change (FC) [19]: 80; inhibition at 50 µM [20]: 20%; inhibition at 25 µM [21]: 50%
